According to paper PMC3224645 (Purinergic Signalling, 2011):
One block for each compound: values may come before it.

Key:
[1] = test system: breast cancer cell lines lacking A3R mRNA; conditions: concentrations between 10 and 100 μM (500 μM for adenosine); cited from earlier work
[2] = test system: N1S1 (rat hepatocellular carcinoma) cells; test: [3H]-thymidine incorporation proliferation assay, N1S1; type: cell-based
Outline: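 N1S1 rat hepatoma cells, not serum-starved, were assayed in growth medium (RPMI 1640, 10% FBS, 2 mM L-glutamine, penicillin/streptomycin) at 1.5 × 10^4 cells/ml. […] Assays ran 24 h, or 48 h for experiments with EHNA (10 μM). [3H]-thymidine (1 μCi) was pulsed for the last 18 h, then cells were harvested and scintillation-counted.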

[3] = target: T1, hA3R (Homo sapiens, UniProt P0DMS8); test: cAMP accumulation assay; type: cell-based
T1 sequence (P0DMS8 1-318): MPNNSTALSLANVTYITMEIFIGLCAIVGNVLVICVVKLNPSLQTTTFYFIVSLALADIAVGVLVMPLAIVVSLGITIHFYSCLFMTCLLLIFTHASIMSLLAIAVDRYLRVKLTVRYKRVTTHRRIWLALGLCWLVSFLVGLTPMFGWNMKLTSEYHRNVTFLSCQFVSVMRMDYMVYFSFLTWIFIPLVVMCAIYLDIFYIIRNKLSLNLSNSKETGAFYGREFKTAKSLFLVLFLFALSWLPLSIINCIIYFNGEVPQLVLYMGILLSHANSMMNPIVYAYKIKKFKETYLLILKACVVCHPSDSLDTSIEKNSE

[4] = target: T2, rat A3R (Rattus norvegicus, UniProt P28647); test: Radioligand binding, [125I]-AB-MECA displacement on RBL-2H3 cell membranes
T2 sequence (P28647 1-320): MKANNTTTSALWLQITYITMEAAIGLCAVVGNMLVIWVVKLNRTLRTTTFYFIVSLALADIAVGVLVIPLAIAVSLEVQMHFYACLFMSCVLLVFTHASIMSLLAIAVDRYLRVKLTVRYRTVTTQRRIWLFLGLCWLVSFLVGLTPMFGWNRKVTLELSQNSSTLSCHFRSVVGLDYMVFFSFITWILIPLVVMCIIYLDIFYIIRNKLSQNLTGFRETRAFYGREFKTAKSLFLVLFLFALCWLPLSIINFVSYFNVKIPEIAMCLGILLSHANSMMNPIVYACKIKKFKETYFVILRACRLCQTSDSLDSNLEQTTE

[5] = in the first 4 h, mostly in metabolized form; cited from earlier work
[6] = test system: LNCaP (human prostate carcinoma) cells; test: [3H]-thymidine incorporation proliferation assay, LNCaP; type: cell-based; conditions: for effect on LNCaP proliferation: 24 h
Outline: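 LNCaP cells were kept in RPMI 1640 with 10% FBS, then serum-starved for 18 h and assayed as monolayers in RPMI with 1% FBS at 1.5 × 10^4 cells/ml. […] Assays ran 24 h, or 48 h for experiments with EHNA (10 μM). [3H]-thymidine (1 μCi) was added for the last 18 h, then cells were harvested and counted. Three experiments in triplicate.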

[7] = test system: HL-60; conditions: 30 μM, in the presence of MRS1523 (10 μM) or MRS1220 (5 μM); cited from earlier work
[8] = test system: MOLT-4; conditions: 30 μM, in the presence of MRS1523 (10 μM) or MRS1220 (5 μM); cited from earlier work
[9] = phase I clinical studies; cited from earlier work
[10] = target: T1, hA3R; conditions: cited from earlier work
[11] = test system: LNCaP cells; test: LNCaP proliferation with IPA in the presence of A3R antagonist MRS1523; type: cell-based, human

Compound: Nc1nc(Cl)nc2c1ncn2[C@@H]1O[C@H](CO)[C@@H](O)[C@H]1O [2-chloro-adenosine]
antiproliferative effect on breast cancer cell lines lacking A3R mRNA [1]: had antiproliferative effects

Compound: CCCCCC[C@@H]([C@@H](C)O)n1cnc2c(N)ncnc21 (racemic) [EHNA]
basal growth inhibition of N1S1 cells ([2]; EHNA 10 μM alone, without adenosine): 22%

Compound: Nc1ncnc2c1ncn2[C@@H]1O[C@H](CO)C[C@H]1O [3′-deoxyadenosine]
antiproliferative effect on breast cancer cell lines lacking A3R mRNA [1]: had antiproliferative effects

inhibition by the antagonist of cAMP modulation by adenosine, IPA and Cl-IB-MECA ([3]; agonists 10 μM, VUF5574 1 μM or 10 μM): largely and significantly inhibited
Compound: COc1ccccc1NC(=O)Nc1nc(-c2cccnc2)nc2ccccc12 [VUF5574]

Ki [4]: 4.69 ± 0.2 µM
Compound: CC(C)=CCNc1ncnc2c1ncn2[C@@H]1O[C@H](CO)[C@@H](O)[C@H]1O [1b, N^6-(2-isopentenyl)-adenosine]
fraction excreted in urine [5]: more than 50%

effect of ADA on the agonist's inhibition of cAMP production ([3]; agonist 10 μM + ADA 0.8 IU/ml): abolished the effect
Compound: Nc1ncnc2c1ncn2[C@@H]1O[C@H](CO)[C@@H](O)[C@H]1O [1a, Adenosine]
inhibition of forskolin-stimulated cAMP production ([3]; agonist at 10 μM): inhibited cAMP production to a similar extent
effect on N1S1 proliferation ([2]; 25 μM): only a modest effect
effect on N1S1 proliferation in the presence of EHNA ([2]; adenosine 25 μM + EHNA 10 μM): almost full growth inhibition
antiproliferative effect on breast cancer cell lines lacking A3R mRNA [1]: had antiproliferative effects
effect on LNCaP proliferation ([6]; 25 μM): no effect
effect of EHNA on the adenosine effect in LNCaP ([6]; adenosine 25 μM + EHNA 10 μM, data not shown): did not increase the adenosine effect

Compound: CNC(=O)[C@H]1O[C@@H](n2cnc3c(NCc4cccc(I)c4)nc(Cl)nc32)[C@H](O)[C@@H]1O [Cl-IB-MECA, 2-chloro-N ^6-(3-iodobenzyl)adenosine-5′-N-methylcarboxamide]
growth of HL-60 [7]: inhibited growth
effect on N1S1 proliferation ([2]; 0.01–10 μM, 24 h): inhibited proliferation
growth of MOLT-4 [8]: inhibited growth
antiproliferative effect on breast cancer cell lines lacking A3R mRNA [1]: had antiproliferative effects
effect on LNCaP proliferation ([6]; 0.01–10 μM): inhibited proliferation

Compound: CNC(=O)[C@H]1O[C@@H](n2cnc3c(NCc4cccc(I)c4)ncnc32)[C@H](O)[C@@H]1O [IB-MECA]
tolerability [9]: tolerated very well
antiproliferative effect on breast cancer cell lines lacking A3R mRNA [1]: had antiproliferative effects

Compound: CCCOC(=O)c1c(-c2ccccc2)nc(CC)c(C(=O)SCC)c1CCC [MRS1523]
affinity for the hA3R compared to IPA [10]: approximately sixfold higher
blockade of the antiproliferative effect of IPA on LNCaP ([11]; IPA 1 μM, MRS1523 0.01–1 μM): small, although still significant at higher concentrations
blockade of the antiproliferative effect of IPA on LNCaP ([11]; IPA 10 μM, MRS1523 0.01–1 μM): no effect
blockade of the antiproliferative effect of IPA on LNCaP ([11]; MRS1523 0.1 and 1 μM, IPA 0.01 and 0.1 μM): prevented the antiproliferative effect
